Laboratory results: ChEMBL document CHEMBL4138140, “Discovery of Mechanism-Based Inactivators for Human Pancreatic Carboxypeptidase A from a Focused Synthetic Library” (ACS Med Chem Lett, 2017)

Experiments:
Carboxypeptidase A1 [1] = molecular target: T1, Carboxypeptidase A1 (Bos taurus, UniProt P00730); assay: Inhibition of bovine carboxypeptidase A using N-(4-methoxyphenylazoformyl)-Phe-OH as substrate preincubated for 2 mins followed by susbtrate addition measured for 15 mins at 30 secs interval
T1 sequence (P00730 whole entry): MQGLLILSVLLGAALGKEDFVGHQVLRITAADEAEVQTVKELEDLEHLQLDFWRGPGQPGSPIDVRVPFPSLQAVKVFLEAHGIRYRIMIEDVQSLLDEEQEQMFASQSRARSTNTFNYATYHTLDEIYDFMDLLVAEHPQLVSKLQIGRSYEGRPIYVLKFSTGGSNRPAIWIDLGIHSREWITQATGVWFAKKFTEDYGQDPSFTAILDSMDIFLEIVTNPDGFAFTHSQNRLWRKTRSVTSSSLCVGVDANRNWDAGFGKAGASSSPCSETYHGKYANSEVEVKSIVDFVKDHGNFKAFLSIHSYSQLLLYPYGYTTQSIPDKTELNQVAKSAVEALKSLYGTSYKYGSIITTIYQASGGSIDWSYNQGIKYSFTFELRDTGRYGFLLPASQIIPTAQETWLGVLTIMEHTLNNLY
Procedure, shortened: (§1)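 Compound was pre-incubated with enzyme before the activity assay, either briefly (2 min) or long (3 h), to test for time-dependent inhibition.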

Carboxypeptidase A1 [2] = molecular target: T1, Carboxypeptidase A1; assay: Inhibition of bovine carboxypeptidase A using N-(4-methoxyphenylazoformyl)-Phe-OH as substrate preincubated for 3 hrs followed by susbtrate addition measured for 15 mins at 30 secs interval; procedure, shortened: as §1
[3] = molecular target: T2, Carboxypeptidase A1 (Homo sapiens) (UniProt P15085); assay: (§2) Irreversible inhibition of recombinant human carboxypeptidase A1 expressed in Pichia pastoris using N-(4-methoxyphenylazoformyl)-Phe-OH as substrate measured for 600 secs by double reciprocal plot analysis
T2 sequence (whole entry): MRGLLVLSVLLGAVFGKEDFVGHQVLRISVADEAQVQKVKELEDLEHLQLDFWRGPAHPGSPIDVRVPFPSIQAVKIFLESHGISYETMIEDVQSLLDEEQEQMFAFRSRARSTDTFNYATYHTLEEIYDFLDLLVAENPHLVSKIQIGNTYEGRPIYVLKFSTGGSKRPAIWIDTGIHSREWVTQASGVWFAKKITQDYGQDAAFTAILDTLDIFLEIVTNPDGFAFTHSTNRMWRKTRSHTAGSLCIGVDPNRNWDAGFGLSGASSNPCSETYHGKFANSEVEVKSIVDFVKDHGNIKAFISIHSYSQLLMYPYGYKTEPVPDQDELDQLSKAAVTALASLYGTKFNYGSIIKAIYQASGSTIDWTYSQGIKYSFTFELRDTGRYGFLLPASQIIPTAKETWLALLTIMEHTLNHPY

Carboxypeptidase A1 [4] = molecular target: T3, Carboxypeptidase A1 (Homo sapiens, UniProt P15085); assay: as §2; details: read-out: Ki(app)
T3 sequence (P15085 whole entry): T2 sequence (whole entry)

| Compound | IC50 (Carboxypeptidase A1 [1]) [µM] | IC50 (Carboxypeptidase A1 [2]) [µM] | Kinact [3] [min⁻¹] | Ki (Carboxypeptidase A1 [4]) [µM] |
| --- | --- | --- | --- | --- |
| O=C(O)[C@@H](CC1CCC1)[C@H]1CS1 (racemic) | 60 | 0.97 | – | – |
| O=C(O)[C@@H](Cc1ccc(F)cc1)[C@H]1CS1 (racemic) | 18.7 | 0.47 | 0.47 | 60.4 |
| CCC[C@H](C(=O)O)[C@@H]1CO1 (racemic) | 115 | 1.13 | – | – |
| O=C(O)[C@@H](CCc1ccccc1)[C@@H]1CS1 (racemic) | – | 16.4 | – | – |
| O=C(O)[C@@H](Cc1ccc(I)cc1)[C@@H]1CO1 (racemic) | 48.3 | 1.04 | 0.6 | 413 |
| CCC[C@H](C(=O)O)[C@@H]1CS1 (racemic) | 31.9 | 0.6 | 0.82 | 294 |
| O=C(O)[C@@H](CC1CC1)[C@@H]1CO1 (racemic) | 276 | 11.2 | – | – |
| O=C(O)[C@@H](Cc1ccc(F)cc1)[C@@H]1CO1 (racemic) | 21.9 | 0.51 | 0.71 | 238 |
| CC(C)C[C@H](C(=O)O)[C@H]1CS1 (racemic) | – | 31.9 | – | – |
| O=C(O)[C@@H](Cc1ccc(I)cc1)[C@H]1CS1 (racemic) | 46.3 | 0.96 | 0.69 | 289 |
| O=C(O)[C@@H](CCc1ccccc1)[C@@H]1CO1 (racemic) | – | 8.25 | – | – |
| CC(C)C[C@H](C(=O)O)[C@H]1CO1 (racemic) | – | 0.57 | – | – |
| O=C(O)[C@@H](CC1CC1)[C@H]1CS1 (racemic) | 174 | 1.8 | – | – |
| CC(C)C[C@H](C(=O)O)[C@@H]1CS1 (racemic) | 14 | 0.26 | 0.52 | 56 |
| CC(C)C[C@H](C(=O)O)[C@@H]1CO1 (racemic) | – | 33.1 | – | – |
| O=C(O)[C@@H](CC1CCC1)[C@@H]1CO1 (racemic) | 57.9 | 1.13 | – | – |
